From ChEMBL document CHEMBL4428079, “Modulation of Backbone Flexibility for Effective Dissociation of Antibacterial and Hemolytic Activity in Cyclic Peptides” (ACS Med Chem Lett, 2016) come the findings set out here.

Converted amounts (≈) assume the structure as drawn. The source made the active and inactive calls. The calls are words filed in the database; no cut-off is given here. Bridge positions count the residues as written; N and C are the ends. Square brackets hold non-standard residues; d marks the D form. Peptide text beside a SMILES is read from it. Bip = N[C@@H](Cc1ccc(-c2ccccc2)cc1)C(=O)O; 2Nal = N[C@@H](Cc1ccc2ccccc2c1)C(=O)O; Dab = NCC[C@H](N)C(=O)O; AEEA = NCCOCCOCC(=O)O; Aoc = NCCCCCCCC(=O)O; Ahx = NCCCCCC(=O)O; AEA = NCCOCC(=O)O; GABA = NCCCC(=O)O

Broadly, the MIC is the lowest concentration that inhibits growth of the organism. One may read the EC50 as the concentration that produces a half-maximal response.

Experiment [1] relates to Staphylococcus aureus. Description: Antimicrobial activity against methicillin-resistant Staphylococcus aureus ATCC 33591 after 18 hrs by tube microdilution method. The experiment is classed as functional. As to conditions: ATCC 33591, 18 h. On the technique in general: Broth dilution looks for growth in wells or tubes with falling amounts of substance.
The test system of another experiment is Escherichia coli. Description: Antimicrobial activity against Escherichia coli ATCC 25922 after 18 hrs by tube microdilution method. The format is functional. The settings on record: ATCC 25922, 18 h.
The test system of another experiment is Enterococcus faecium. Description: Antimicrobial activity against vancomycin-resistant Enterococcus faecium ATCC 700221 after 18 hrs by tube microdilution method. The format is functional. As to conditions: ATCC 700221, 18 h.
The subject of a further experiment is Erythrocyte. Briefly: Hemolytic activity in human RBC after 1 hr by microplate reader method. The experiment is classed as ADME, cell-based.
The subject of a further experiment is Acinetobacter baumannii. Description: Antimicrobial activity against multiple drug resistant-Acinetobacter baumannii ATCC BAA-1605 after 18 hrs by tube microdilution method. The format is functional. The settings on record: ATCC BAA-1605, 18 h.
Another experiment has as its system Klebsiella pneumoniae. Description: Antimicrobial activity against multiple drug resistant-Klebsiella pneumoniae ATCC 700603 after 18 hrs by tube microdilution method. The format is functional. The settings on record: Klebsiella pneumoniae, 700603, 18 h.
For the next experiment, the system named is Pseudomonas aeruginosa. Briefly: Antimicrobial activity against Pseudomonas aeruginosa ATCC 27853 after 18 hrs by tube microdilution method. The experiment is classed as functional. As to conditions: ATCC 27853, 18 h.
The test system of experiment [2] is Lipid bilayer. Briefly: Binding affinity to DOPE/DOPG large unilamellar vesicles in 3:1 ratio assessed as exciton split measured at 225 nanometer in NaHCO3 buffer.
Experiment [3] concerns Staphylococcus aureus. Description: Bactericidal activity against Staphylococcus aureus ATCC 29213 assessed as reduction in bacterial burden at 32 uM after 24 hrs by time kill kinetic study. The experiment is classed as functional, organism-based. In short, it runs like this: (§1)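 Time-course kill assay against S. aureus ATCC 29213 with peptide at 32 μM. Viable cell count was followed over time as colony counts, with a final sampling at 24 h.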

In experiment [4] the test system is Staphylococcus aureus. Briefly: Bactericidal activity against Staphylococcus aureus ATCC 29213 assessed as reduction in bacterial burden at 32 uM measured up to 3.5 hrs by time kill kinetic study. The experiment is classed as functional. In short, it runs like this:
as §1

Experiment [5] concerns Lipid bilayer. Description: Membrane permeabilization in DOPC/POPG large unilamellar vesicles in 3:1 ratio assessed as sulforhodamine B release at 16 to 64 uM by fluorescence assay. An outline of the steps: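 Sulforhodamine B was entrapped at self-quenching concentration in LUVs of DOPC/POPG at 3:1. PE lipids were excluded, and palmitoyl replaced one oleyl chain for vesicle stability. Peptide was added at 16, 32 or 64 μM, and marker release was followed over time as fluorescence recovery on dye release and dilution.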

The subject of experiment [6] is Staphylococcus aureus. Description: Bactericidal activity against Staphylococcus aureus ATCC 29213 assessed as reduction in bacterial burden at 32 uM measured up to 30 mins by time kill kinetic study. The format is functional. In short, it runs like this: as §1

For the compound `NCCCC[C@@H]1NC(=O)[C@H](CCCCN)NC(=O)[C@H](Cc2ccc3ccccc3c2)NC(=O)[C@H](CCCCN)NC(=O)[C@@H](CC(N)=O)NC(=O)[C@H](CCCCN)NC(=O)[C@H](Cc2ccc3ccccc3c2)NC(=O)CCCCCCCCCNC(=O)[C@H](Cc2ccc(-c3ccccc3)cc2)NC1=O`, the MIC is 16 µM (≈ 22.6 µg/mL) in the experiment on Staphylococcus aureus [1]; 16 µM (≈ 22.6 µg/mL) against Escherichia coli; 8 µM (≈ 11.3 µg/mL) against Enterococcus faecium; 16 µM (≈ 22.6 µg/mL) in the experiment with Acinetobacter baumannii; > 64 µM in the experiment with Klebsiella pneumoniae; > 64 µM in the experiment with Pseudomonas aeruginosa. Further, in the experiment on Erythrocyte, the EC50 was 5 µM.

With `NCCCC[C@@H]1NC(=O)[C@H](Cc2ccc3ccccc3c2)NC(=O)CCCCCCCCCNC(=O)[C@H](Cc2ccc(-c3ccccc3)cc2)NC(=O)[C@H](CCCCN)NC(=O)[C@H](CCCCN)NC(=O)[C@H](Cc2ccc3ccccc3c2)NC(=O)[C@H](CCCCN)NC(=O)[C@H](CC(N)=O)NC1=O`, in the experiment on Lipid bilayer [2], the outcome was Active.

As for `NCCCC[C@@H]1NC(=O)[C@H](CCCCN)NC(=O)[C@H](Cc2ccc3ccccc3c2)NC(=O)[C@H](CCCCN)NC(=O)[C@H](CC(N)=O)NC(=O)[C@H](CCCCN)NC(=O)[C@H](Cc2ccc3ccccc3c2)NC(=O)[C@@H](N)CCCCNC(=O)[C@H](Cc2ccc(-c3ccccc3)cc2)NC1=O` (H-K[2Nal]KNK[2Nal]KK[Bip]; lactam 1-C), the MIC in the experiment on Staphylococcus aureus [1] is 16 µM (≈ 22 µg/mL); in the experiment with Escherichia coli, 32 µM (≈ 43.9 µg/mL); with Enterococcus faecium, 2 µM (≈ 2.75 µg/mL); in the experiment with Acinetobacter baumannii, > 64 µM; in the experiment with Klebsiella pneumoniae, 64 µM (≈ 87.9 µg/mL); in the experiment on Pseudomonas aeruginosa, 16 µM (≈ 22 µg/mL). Also, the EC50 in the experiment on Erythrocyte was > 300 µM. For the same compound, in the experiment with Lipid bilayer [2], the result was Active.

For `NCCCC[C@@H]1NC(=O)[C@H](CCCCN)NC(=O)[C@H](Cc2ccc3ccccc3c2)NC(=O)[C@H](CCCCN)NC(=O)[C@H](CC(N)=O)NC(=O)[C@H](CCCCN)NC(=O)[C@H](Cc2ccc3ccccc3c2)NC(=O)[C@@H](N)CCNC(=O)[C@H](Cc2ccc(-c3ccccc3)cc2)NC1=O` (H-[Dab][2Nal]KNK[2Nal]KK[Bip]; lactam 1-C), the MIC is 16 µM (≈ 21.5 µg/mL) in the experiment with Staphylococcus aureus [1]; 64 µM (≈ 86.1 µg/mL) in the experiment on Escherichia coli; 2 µM (≈ 2.69 µg/mL) with Enterococcus faecium; > 64 µM against Acinetobacter baumannii; 64 µM (≈ 86.1 µg/mL) in the experiment on Klebsiella pneumoniae; 32 µM (≈ 43 µg/mL) with Pseudomonas aeruginosa. The outcome with Staphylococcus aureus [3] and in the experiment with Lipid bilayer [2] was Active. Moreover, the LCK in the experiment on Staphylococcus aureus [4] was determined as 3. Further, the EC50 in the experiment on Erythrocyte was > 300 µM.

Take `NCCCC[C@@H]1NC(=O)[C@H](Cc2ccc3ccccc3c2)NC(=O)COCCOCCNC(=O)[C@H](Cc2ccc(-c3ccccc3)cc2)NC(=O)[C@H](CCCCN)NC(=O)[C@H](CCCCN)NC(=O)[C@H](Cc2ccc3ccccc3c2)NC(=O)[C@H](CCCCN)NC(=O)[C@H](CC(N)=O)NC1=O` (cyclo(K[2Nal]KK[Bip][AEEA][2Nal]KN)): the MIC in the experiment with Staphylococcus aureus [1] came to 16 µM (≈ 22.2 µg/mL); against Escherichia coli, 64 µM (≈ 88.9 µg/mL); against Enterococcus faecium, 2 µM (≈ 2.78 µg/mL); in the experiment with Acinetobacter baumannii it was 16 µM (≈ 22.2 µg/mL); against Klebsiella pneumoniae, 64 µM (≈ 88.9 µg/mL); against Pseudomonas aeruginosa it was 32 µM (≈ 44.5 µg/mL). Also, in the experiment with Lipid bilayer [5], the result was Active. For the same compound, the EC50 with Erythrocyte was > 300 µM. The outcome in the experiment on Lipid bilayer [2] was inactive.

On to `NCCCC[C@@H]1NC(=O)[C@H](Cc2ccc3ccccc3c2)NC(=O)CNC(=O)[C@H](Cc2ccc(-c3ccccc3)cc2)NC(=O)[C@H](CCCCN)NC(=O)[C@H](CCCCN)NC(=O)[C@H](Cc2ccc3ccccc3c2)NC(=O)[C@H](CCCCN)NC(=O)[C@H](CC(N)=O)NC1=O` (cyclo([2Nal]KK[Bip]G[2Nal]KNK)), for which the MIC against Staphylococcus aureus [1] is 8 µM (≈ 10.4 µg/mL); in the experiment with Escherichia coli, 32 µM (≈ 41.7 µg/mL); against Enterococcus faecium, 4 µM (≈ 5.21 µg/mL); with Acinetobacter baumannii it was 32 µM (≈ 41.7 µg/mL); in the experiment with Klebsiella pneumoniae, 32 µM (≈ 41.7 µg/mL); against Pseudomonas aeruginosa it was 32 µM (≈ 41.7 µg/mL). The result in the experiment with Staphylococcus aureus [3], in the experiment on Lipid bilayer [5] and with Lipid bilayer [2] was Active. The compound also displayed an EC50 in the experiment on Erythrocyte of 45 µM.

Regarding `NCCCC[C@@H]1NC(=O)[C@H](Cc2ccc3ccccc3c2)NC(=O)COCCNC(=O)[C@H](Cc2ccc(-c3ccccc3)cc2)NC(=O)[C@H](CCCCN)NC(=O)[C@H](CCCCN)NC(=O)[C@H](Cc2ccc3ccccc3c2)NC(=O)[C@H](CCCCN)NC(=O)[C@H](CC(N)=O)NC1=O` (cyclo([2Nal]KK[Bip][AEA][2Nal]KNK)), the MIC was 16 µM (≈ 21.5 µg/mL) with Staphylococcus aureus [1]; 32 µM (≈ 43.1 µg/mL) against Escherichia coli; 4 µM (≈ 5.38 µg/mL) in the experiment on Enterococcus faecium; 32 µM (≈ 43.1 µg/mL) in the experiment on Acinetobacter baumannii; 64 µM (≈ 86.1 µg/mL) in the experiment with Klebsiella pneumoniae; 32 µM (≈ 43.1 µg/mL) against Pseudomonas aeruginosa. Also, the EC50 in the experiment with Erythrocyte is > 300 µM. Moreover, the result with Lipid bilayer [2] was Active.

As to `NCCCC[C@@H]1NC(=O)[C@H](Cc2ccc3ccccc3c2)NC(=O)CCCCCNC(=O)[C@H](Cc2ccc(-c3ccccc3)cc2)NC(=O)[C@H](CCCCN)NC(=O)[C@H](CCCCN)NC(=O)[C@H](Cc2ccc3ccccc3c2)NC(=O)[C@H](CCCCN)NC(=O)[C@H](CC(N)=O)NC1=O` (cyclo([2Nal]KK[Bip][Ahx][2Nal]KNK)), the MIC with Staphylococcus aureus [1] is 8 µM (≈ 10.9 µg/mL); against Escherichia coli, 16 µM (≈ 21.7 µg/mL); with Enterococcus faecium, 2 µM (≈ 2.72 µg/mL); against Acinetobacter baumannii it was 8 µM (≈ 10.9 µg/mL); against Klebsiella pneumoniae it was 8 µM (≈ 10.9 µg/mL); with Pseudomonas aeruginosa, 16 µM (≈ 21.7 µg/mL). In the experiment on Erythrocyte, this compound yielded an EC50 of 18 µM. Also, the outcome with Lipid bilayer [2] was Active.

On to `NCCCC[C@@H]1NC(=O)[C@H](Cc2ccc3ccccc3c2)NC(=O)CCCCCCCNC(=O)[C@H](Cc2ccc(-c3ccccc3)cc2)NC(=O)[C@H](CCCCN)NC(=O)[C@H](CCCCN)NC(=O)[C@H](Cc2ccc3ccccc3c2)NC(=O)[C@H](CCCCN)NC(=O)[C@H](CC(N)=O)NC1=O` (cyclo([2Nal]KK[Bip][Aoc][2Nal]KNK)), for which the MIC was determined as 4 µM (≈ 5.54 µg/mL) in the experiment with Staphylococcus aureus [1]; 16 µM (≈ 22.2 µg/mL) in the experiment on Escherichia coli; 2 µM (≈ 2.77 µg/mL) against Enterococcus faecium; 16 µM (≈ 22.2 µg/mL) with Acinetobacter baumannii; 16 µM (≈ 22.2 µg/mL) in the experiment with Klebsiella pneumoniae; 16 µM (≈ 22.2 µg/mL) in the experiment on Pseudomonas aeruginosa. Besides, the outcome in the experiment on Lipid bilayer [5] and with Lipid bilayer [2] was Active. Moreover, in the experiment with Erythrocyte, a half-maximal response (EC50) required 12 µM.

Take `NCCCC[C@@H]1NC(=O)[C@H](Cc2ccc3ccccc3c2)NC(=O)CCCNC(=O)[C@H](Cc2ccc(-c3ccccc3)cc2)NC(=O)[C@H](CCCCN)NC(=O)[C@H](CCCCN)NC(=O)[C@H](Cc2ccc3ccccc3c2)NC(=O)[C@H](CCCCN)NC(=O)[C@H](CC(N)=O)NC1=O` (cyclo([2Nal]KK[Bip][GABA][2Nal]KNK)): the MIC in the experiment on Staphylococcus aureus [1] came to 16 µM (≈ 21.3 µg/mL); against Escherichia coli, 32 µM (≈ 42.5 µg/mL); in the experiment with Enterococcus faecium, 4 µM (≈ 5.32 µg/mL); against Acinetobacter baumannii it was 32 µM (≈ 42.5 µg/mL); with Klebsiella pneumoniae, 32 µM (≈ 42.5 µg/mL); in the experiment with Pseudomonas aeruginosa, 32 µM (≈ 42.5 µg/mL). Further, the result in the experiment with Staphylococcus aureus [3] and in the experiment with Lipid bilayer [2] was Active. The LCK in the experiment with Staphylococcus aureus [6] is on record as 3. For the same compound, in the experiment on Erythrocyte, it took 155 µM to reach a half-maximal effect (EC50).
